# Molecular target: T1, human ERAP1 (Homo sapiens, UniProt Q9NZ08, G346D/G514D/K528R/Q730E)
# Experiment: Activation of L-AMC hydrolysis by ERAP1 in the presence of peptides
# Assay type: biochemical
# Conditions: 100 μM L-AMC, 0–70 μM peptide, 0.87 μg ml^–1 ERAP1, 37°C (Fig. 6c,d)
# T1 sequence (Q9NZ08 whole entry G346D/G514D/K528R/Q730E): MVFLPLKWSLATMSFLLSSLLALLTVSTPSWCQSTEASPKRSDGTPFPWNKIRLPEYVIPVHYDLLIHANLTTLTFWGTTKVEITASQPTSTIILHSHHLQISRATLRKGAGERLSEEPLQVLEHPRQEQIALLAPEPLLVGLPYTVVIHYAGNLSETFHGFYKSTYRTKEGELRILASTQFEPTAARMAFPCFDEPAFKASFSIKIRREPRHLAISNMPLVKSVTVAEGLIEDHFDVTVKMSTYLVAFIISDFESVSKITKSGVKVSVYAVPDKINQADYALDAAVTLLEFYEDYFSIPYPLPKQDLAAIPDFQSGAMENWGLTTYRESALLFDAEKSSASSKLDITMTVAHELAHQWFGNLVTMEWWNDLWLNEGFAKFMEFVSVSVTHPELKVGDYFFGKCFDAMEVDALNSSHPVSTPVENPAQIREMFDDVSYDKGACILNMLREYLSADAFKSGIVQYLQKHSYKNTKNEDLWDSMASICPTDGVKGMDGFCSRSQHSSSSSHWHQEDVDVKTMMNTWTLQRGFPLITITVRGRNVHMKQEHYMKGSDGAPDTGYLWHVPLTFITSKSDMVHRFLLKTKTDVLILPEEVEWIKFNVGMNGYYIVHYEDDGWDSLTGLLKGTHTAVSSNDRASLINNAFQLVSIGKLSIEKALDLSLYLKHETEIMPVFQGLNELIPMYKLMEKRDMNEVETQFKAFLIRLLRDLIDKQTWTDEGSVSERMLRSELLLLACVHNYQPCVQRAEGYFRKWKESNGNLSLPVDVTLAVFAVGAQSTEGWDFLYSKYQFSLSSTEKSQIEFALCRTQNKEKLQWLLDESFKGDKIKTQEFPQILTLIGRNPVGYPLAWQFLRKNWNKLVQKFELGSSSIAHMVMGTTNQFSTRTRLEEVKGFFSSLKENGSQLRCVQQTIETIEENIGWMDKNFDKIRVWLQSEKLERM
row,Activation of ERAP1 hydrolysis of L-AMC by increasing peptide concentrations,Substance
1,activated,L(N-Me)VAFKARAF [L^Me]
2,activated,LVAFKARAF [L-peptide]
3,did not activate,R(N-Me)VAEAAFAE

# Molecular target: T1, human ERAP1
# Experiment: Peptide trimming assay
# Assay type: biochemical
# Conditions: 150 μM peptide, 3.5 μg ml^–1 ERAP1, 37°C, 50 mM Tris-HCl pH 7.8, 0.25 g L^–1 BSA, C18 RP-HPLC (Fig. 4a)
# Outline: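 Human ERAP1 (allelic variant) was baculovirus-expressed, Ni-NTA purified and treated with carboxypeptidase A at room temperature in PBS. Substrates were HPLC-purified synthetic peptides with mass confirmed by MS. Reactions were stopped with 0.6% (v/v) TFA, and the supernatant was run on C18 RP-HPLC with an acetonitrile gradient in 0.03% (v/v) TFA. Percent substrate cleaved was taken from integrated peak areas.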
row,Substance,ERAP1 processing of SIINFEKL length variants
1,FEKL,not long enough to be processed efficiently
2,INFEKL,not processed appreciably
3,QLESIINFEKL,processed efficiently
4,SIINFEKL [reference compound],not long enough to be processed efficiently
